# Assay results pooled from the literature.
# Protocols differ between the studies behind these lines.
# Target: Serine/threonine-protein kinase 32C (STK32C, Homo sapiens, UniProt Q86UX6)
read-out,technique,concentration,remaining binding,SMILES
cell-free assay,competition with immobilised ligand,1 µM,100%,O=C(NCc1ncc(C(F)(F)F)cc1Cl)c1ccc2c(c1)C1(CCS(=O)(=O)CC1)[C@@H](C1CC1)N2S(=O)(=O)c1ccc(F)cc1
binding,,1 µM,87%,CN(C)c1ncc(F)c(-c2cnn3ncccc23)n1
cell-free assay,competition with immobilised ligand,5 µM,100%,COc1ncc2cc3ccccc3nc2c1C#N
binding,competition with immobilised ligand,1 µM,100%,O=C(c1ccc(Nc2ncc(Cl)c(-c3cc4ccccc4s3)n2)cc1)N1CCC(N2CCCC2)CC1
cell-free assay,competition with immobilised ligand,1 µM,100%,COc1cc(-c2cn(C3CCc4c(F)cccc4N(CC(F)(F)F)C3=O)nn2)ccc1-n1cnc(C)c1 (stereo not shown)
binding,,1 µM,70%,CN(c1nccc(-c2cnn3ncccc23)n1)C1CC1
cell-free assay,competition with immobilised ligand,0.1 µM,93%,Cc1c[nH]c2nccc(Oc3c(F)cc(Nc4cc(Cl)nc(N)n4)cc3F)c12
binding,,1 µM,100%,C[C@H]1CCN(c2nccc(-c3cnn4ncccc34)n2)C1
binding,competition with immobilised ligand,1 µM,100%,COc1cnc(Nc2cccc(S(N)(=O)=O)c2)nc1N1CCN(c2ccccc2)CC1
binding,,1 µM,80%,COc1ccnn2ncc(-c3ccnc(N(C)C)n3)c12
binding,competition with immobilised ligand,10 µM,55%,c1cncc(-c2cccc(Nc3nccc(NC4CCCCC4)n3)c2)c1
cell-free assay,competition with immobilised ligand,1 µM,96%,O=C(Nc1cnc(Oc2ccc(F)cc2)nc1)N1CCc2ncccc2[C@@H]1c1ccc(F)cc1
binding,competition with immobilised ligand,1 µM,100%,O=C(c1ccc(Nc2nccc(-c3cc4ccccc4s3)n2)cc1)N1CCC(N2CCCC2)CC1
binding,,1 µM,100%,CN(C)c1nccc(-c2cnc3ncccn23)n1
binding,competition with immobilised ligand,1 µM,100%,O=C(NCC1CCOCC1)c1n[nH]cc1NC(=O)c1c(F)cccc1F
binding,competition with immobilised ligand,1 µM,100%,COc1cnc(Nc2cccc(S(N)(=O)=O)c2)nc1N1CCN(c2ccccc2)C(=O)C1
binding,competition with immobilised ligand,1 µM,99%,C=CC(=O)N1CCC(C(=O)NCC(=O)N2CCN(c3nc(-c4cnc(N)nc4C(F)F)nc(N4CCOCC4)n3)CC2)CC1
cell-free assay,competition with immobilised ligand,1 µM,54%,CO[C@H]1CC[C@H](CNc2ccc(S(=O)(=O)NC(=O)c3ccc(N4CCN(CC5=C(c6ccc(Cl)cc6)CC(C)(C)CC5)CC4)cc3Oc3cnc4[nH]ccc4c3)cc2[N+](=O)[O-])CC1
binding,,1 µM,100%,CN(C)c1nccc(-c2cnn3ncccc23)n1
cell-free assay,competition with immobilised ligand,0.1 µM,100%,CCOC(=O)c1cc2cc(-c3cc(C(=O)NCc4ccc(C(=O)O)cc4)nn3C)ccc2[nH]1
binding,,1 µM,99%,N[C@@H]1CCN(c2nccc(-c3cnn4ncccc34)n2)C1
cell-free assay,competition with immobilised ligand,1 µM,100%,CN1CCN(c2cnc3c(C4CCN(C(=O)c5ccc(OC(F)(F)F)cc5N)CC4)ncnc3c2)CC1
binding,competition with immobilised ligand,1 µM,100%,O=C(c1ccc(Nc2ncc(Cl)c(-c3ccc(Cl)s3)n2)cc1)N1CCC(N2CCCC2)CC1
cell-free assay,competition with immobilised ligand,0.1 µM,100%,CS(=O)(=O)N1CCCC(NC(=O)[C@H](CCC2CCCCC2)NC(=O)c2ccc(CNc3ncnc4c3nnn4-c3ccccc3)cc2)C1 (stereo partly shown)
binding,competition with immobilised ligand,0.5 µM,100%,C[C@@H]1CN(c2ccc3ncc(-c4ccc5[nH]nc(C6CC6)c5c4)n3n2)C[C@H](C)O1
